From ChEMBL document CHEMBL4715737, “New 1,3-thiazole derivatives and their biological and ultrastructural effects on Trypanosoma cruzi” (Eur J Med Chem, 2016)
Activity calls are given as the source filed them. The rule behind the calls is not given here.

Test system: Trypanosoma cruzi
Assay: Induction of morphological changes in Trypanosoma cruzi trypomastigotes assessed as alteration in reservosomes at 3.4 to 6.8 uM after 24 hrs by TEM analysis
Assay type: functional, organism-based
Details: dose 3.4-6.8 µM
In short: (§1)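 Trypomastigotes cultured 24 h in RPMI 1640 pH 7.5 with 20 mM HEPES, 10% FBS, penicillin/streptomycin plus compound at 3.4 and 6.8. Parasites washed in PBS and fixed in 2.5% glutaraldehyde/4% formaldehyde in 0.1 M cacodylate pH 6.8, then postfixed in 2% OsO4. SEM samples were ethanol-dehydrated, critical-point dried and gold-coated. TEM samples were acetone-dehydrated, epon-embedded and stained with uranyl acetate/lead citrate. Untreated controls were included.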

Structure (SMILES) | Activity
CC/C(=N\Nc1nc(-c2ccc(OC)cc2)cs1)c1cccc(Br)c1 | Active

Biological target: Cruzipain (Trypanosoma cruzi, UniProt P25779)
Assay: Inhibition of recombinant Trypanosoma cruzi cruzain using Z-FR-AMC as substrate and measured at 12 sec interval for 5 mins by fluorimetric analysis
Details: not given
In short: (§2)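 Cruzain (1 nM) in 0.1 M sodium acetate pH 5.5, 0.01% Triton X-100, 1 mM β-mercaptoethanol, substrate Z-FR-AMC, no pre-incubation. Fluorescence read at 25 °C every 12 s for 5 min; rates from initial velocities versus DMSO control. Screened at 300, 200 or 100 (solubility-limited). At least two independent experiments, each in triplicate.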

Sequence of Cruzipain (P25779 whole entry): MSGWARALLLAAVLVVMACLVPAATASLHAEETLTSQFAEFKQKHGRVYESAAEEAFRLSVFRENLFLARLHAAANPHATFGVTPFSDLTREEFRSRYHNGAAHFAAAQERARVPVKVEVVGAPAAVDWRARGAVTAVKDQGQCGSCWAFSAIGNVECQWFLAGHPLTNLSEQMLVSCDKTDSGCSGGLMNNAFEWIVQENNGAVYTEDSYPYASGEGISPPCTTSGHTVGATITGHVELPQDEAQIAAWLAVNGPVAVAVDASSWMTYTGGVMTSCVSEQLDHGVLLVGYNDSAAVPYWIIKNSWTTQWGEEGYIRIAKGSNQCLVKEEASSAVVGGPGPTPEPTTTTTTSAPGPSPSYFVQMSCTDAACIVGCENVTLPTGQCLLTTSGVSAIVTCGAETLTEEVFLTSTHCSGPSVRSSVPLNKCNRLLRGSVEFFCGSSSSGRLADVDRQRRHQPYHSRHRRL

IC50 | Structure (SMILES)
32.7 µM | CC/C(=N\Nc1nc(-c2ccc(Cl)cc2)cs1)c1cccc(Br)c1
19.2 µM | CC/C(=N\Nc1nc(-c2ccc(C)cc2)cs1)c1cccc(Br)c1
9.5 µM | CC/C(=N\Nc1nc(-c2ccc3ccccc3c2)cs1)c1cccc(Br)c1
3.8 µM | CC/C(=N\Nc1nc(-c2ccc(Br)cc2)c(C)s1)c1cccc(Br)c1
44.6 µM | CC/C(=N\Nc1nc(-c2ccccc2)cs1)c1cccc(Br)c1
14.6 µM | CC/C(=N\Nc1nc(-c2cccc([N+](=O)[O-])c2)cs1)c1cccc(Br)c1
16.5 µM | CC/C(=N\Nc1nc(-c2ccc(F)cc2)cs1)c1cccc(Br)c1
15.1 µM | CC/C(=N\Nc1nc(-c2ccc(Cl)cc2Cl)cs1)c1cccc(Br)c1
11.3 µM | CC/C(=N\Nc1nc(-c2ccc(Cl)c(Cl)c2)cs1)c1cccc(Br)c1
0.51 µM | CC/C(=N\Nc1nc(-c2ccccc2)c(C)s1)c1cccc(Br)c1

Test system: Trypanosoma cruzi
Assay: Antiparasitic activity against Trypanosoma cruzi Y strain trypomastigotes assessed as reduction in parasite viability after 24 hrs by Neubauer chamber counting method
Assay type: functional, organism-based
Details: not given
In short: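 Y strain trypomastigotes collected from Vero cell supernatant, plated at 4 × 10^5 per well, treated in triplicate for 24 h at 37 °C, 5% CO2; benznidazole positive control. Motile (viable) parasites counted in Neubauer chamber, untreated wells = 100%. IC50 by nonlinear regression from at least seven concentrations.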

IC50 | Structure (SMILES)
140 µM | CC/C(=N\Nc1nc(-c2ccc(Cl)cc2)cs1)c1cccc(Br)c1
16.6 µM | CC/C(=N\Nc1nc(-c2ccc(C)cc2)cs1)c1cccc(Br)c1
51 µM | CC/C(=N\Nc1nc(-c2ccc3ccccc3c2)cs1)c1cccc(Br)c1
5.8 µM | CC/C(=N\Nc1nc(-c2ccc(Br)cc2)c(C)s1)c1cccc(Br)c1
5.51 µM | CC/C(=N\Nc1nc(-c2ccccc2)cs1)c1cccc(Br)c1
15.1 µM | CC/C(=N\Nc1nc(-c2cccc([N+](=O)[O-])c2)cs1)c1cccc(Br)c1
2.41 µM | CC/C(=N\NC(N)=S)c1cccc(Br)c1
146 µM | CC/C(=N\Nc1nc(-c2ccc(F)cc2)cs1)c1cccc(Br)c1
59.2 µM | CC/C(=N\Nc1nc(-c2ccc(Cl)cc2Cl)cs1)c1cccc(Br)c1
76.6 µM | CC/C(=N\N=c1/scc(-c2ccc(OC)cc2)n1C)c1cccc(Br)c1
36.3 µM | CC/C(=N\N=C(/S)NC)c1cccc(Br)c1
130 µM | CC/C(=N\Nc1nc(-c2ccc(Cl)c(Cl)c2)cs1)c1cccc(Br)c1
4.79 µM | CC/C(=N\Nc1nc(-c2ccccc2)c(C)s1)c1cccc(Br)c1
53.1 µM | CC/C(=N\N=c1/scc(-c2ccccc2)n1-c1ccccc1)c1cccc(Br)c1
3.84 µM | CC/C(=N\Nc1nc(-c2ccc(OC)cc2)cs1)c1cccc(Br)c1
3.35 µM | CC/C(=N\Nc1nc(-c2ccc(-c3ccccc3)cc2)cs1)c1cccc(Br)c1
60 µM | CC/C(=N\Nc1nc(-c2ccc([N+](=O)[O-])cc2)cs1)c1cccc(Br)c1
13.3 µM | CC/C(=N\N=C(/S)Nc1ccccc1)c1cccc(Br)c1

Biological target: Cruzipain (Trypanosoma cruzi) (UniProt P25779)
Assay: Inhibition of recombinant Trypanosoma cruzi cruzain at 200 uM using Z-FR-AMC as substrate and measured at 12 sec interval for 5 mins by fluorimetric analysis relative to control
Details: not given
In short: as §2, with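 “(solubility-limited). Where inhibition exceeded 80%, IC50 came from seven concentrations by four-parameter variable-slope regression.” for “(solubility-limited).”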

Sequence of Cruzipain (Trypanosoma cruzi) (P25779 123-467 limits assumed): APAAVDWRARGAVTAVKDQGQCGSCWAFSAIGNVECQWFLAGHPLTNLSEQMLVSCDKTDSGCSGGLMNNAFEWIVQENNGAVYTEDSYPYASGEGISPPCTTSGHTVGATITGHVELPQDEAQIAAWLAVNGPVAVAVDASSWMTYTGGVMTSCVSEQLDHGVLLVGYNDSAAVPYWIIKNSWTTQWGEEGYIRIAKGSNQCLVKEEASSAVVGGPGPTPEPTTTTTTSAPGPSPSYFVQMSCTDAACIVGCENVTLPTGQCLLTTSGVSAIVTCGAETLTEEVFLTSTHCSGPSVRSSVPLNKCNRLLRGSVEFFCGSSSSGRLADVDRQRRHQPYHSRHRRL

inhibition | Structure (SMILES)
33.1% | CC/C(=N\N=c1/scc(-c2ccc(OC)cc2)n1C)c1cccc(Br)c1
11.7% | CC/C(=N\N=C(/S)NC)c1cccc(Br)c1
49.5% | CC/C(=N\N=C(/S)Nc1ccccc1)c1cccc(Br)c1

Biological target: Cruzipain (Trypanosoma cruzi) (UniProt P25779)
Assay: Inhibition of recombinant Trypanosoma cruzi cruzain at 300 uM using Z-FR-AMC as substrate and measured at 12 sec interval for 5 mins by fluorimetric analysis relative to control
Details: not given
In short: as §2, with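 “(solubility-limited). Where inhibition exceeded 80%, IC50 came from seven concentrations by four-parameter variable-slope regression.” for “(solubility-limited).”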

inhibition | Structure (SMILES)
90.4% | CC/C(=N\Nc1nc(-c2ccc(Cl)cc2)cs1)c1cccc(Br)c1
97.7% | CC/C(=N\Nc1nc(-c2ccc(C)cc2)cs1)c1cccc(Br)c1
88.2% | CC/C(=N\Nc1nc(-c2ccc3ccccc3c2)cs1)c1cccc(Br)c1
100% | CC/C(=N\Nc1nc(-c2ccc(Br)cc2)c(C)s1)c1cccc(Br)c1
80.7% | CC/C(=N\Nc1nc(-c2ccccc2)cs1)c1cccc(Br)c1
85.3% | CC/C(=N\Nc1nc(-c2cccc([N+](=O)[O-])c2)cs1)c1cccc(Br)c1
95.8% | CC/C(=N\Nc1nc(-c2ccc(F)cc2)cs1)c1cccc(Br)c1
99.7% | CC/C(=N\Nc1nc(-c2ccc(Cl)cc2Cl)cs1)c1cccc(Br)c1
86.8% | CC/C(=N\Nc1nc(-c2ccc(Cl)c(Cl)c2)cs1)c1cccc(Br)c1
99.5% | CC/C(=N\Nc1nc(-c2ccccc2)c(C)s1)c1cccc(Br)c1
72% | CC/C(=N\Nc1nc(-c2ccc(OC)cc2)cs1)c1cccc(Br)c1
18.1% | CC/C(=N\Nc1nc(-c2ccc(-c3ccccc3)cc2)cs1)c1cccc(Br)c1
68.9% | CC/C(=N\Nc1nc(-c2ccc([N+](=O)[O-])cc2)cs1)c1cccc(Br)c1

Test system: Trypanosoma cruzi
Assay: Induction of cytoplasmic vacuolization, irreversible lesions and changes in parasitic morphology in Trypanosoma cruzi trypomastigotes after 24 hrs by TEM analysis
Assay type: functional
Details: dose 3.4-6.8 µM
In short: as §1

Structure (SMILES) | Activity
CC/C(=N\Nc1nc(-c2ccc(OC)cc2)cs1)c1cccc(Br)c1 | Dose-dependent effect

Test system: not listed separately
Assay: Selectivity index, ratio of >90% maximum non-toxic concentration for BALB/c mouse splenocyte to IC50 for Trypanosoma cruzi Y strain trypomastigotes
Assay type: toxicity
Details: splenocytes, read-out: Selectivity Index
In short: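 SI computed as highest non-toxic splenocyte concentration (>90% 3H-thymidine incorporation, 24 h) divided by trypomastigote IC50 (24 h, Neubauer motility count).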

Structure (SMILES) | selectivity ratio
CC/C(=N\Nc1nc(-c2ccc(Cl)cc2)cs1)c1cccc(Br)c1 | 0.8
CC/C(=N\Nc1nc(-c2ccc(C)cc2)cs1)c1cccc(Br)c1 | 7.5
CC/C(=N\Nc1nc(-c2ccc3ccccc3c2)cs1)c1cccc(Br)c1 | > 4.5
O=C(Cn1ccnc1[N+](=O)[O-])NCc1ccccc1 [BENZNIDAZOLE] | 15.4
CC/C(=N\Nc1nc(-c2ccc(Br)cc2)c(C)s1)c1cccc(Br)c1 | 3.6
CC/C(=N\Nc1nc(-c2ccccc2)cs1)c1cccc(Br)c1 | 11.7
CC/C(=N\Nc1nc(-c2cccc([N+](=O)[O-])c2)cs1)c1cccc(Br)c1 | 1.5
CC/C(=N\Nc1nc(-c2ccc(F)cc2)cs1)c1cccc(Br)c1 | 0.8
CC/C(=N\Nc1nc(-c2ccc(Cl)cc2Cl)cs1)c1cccc(Br)c1 | 0.9
CC/C(=N\N=c1/scc(-c2ccc(OC)cc2)n1C)c1cccc(Br)c1 | 0.7
CC/C(=N\N=C(/S)NC)c1cccc(Br)c1 | 0.9
CC/C(=N\Nc1nc(-c2ccc(Cl)c(Cl)c2)cs1)c1cccc(Br)c1 | 0.4
CC/C(=N\Nc1nc(-c2ccccc2)c(C)s1)c1cccc(Br)c1 | 2.6
CC/C(=N\N=c1/scc(-c2ccccc2)n1-c1ccccc1)c1cccc(Br)c1 | 0.9
CC/C(=N\Nc1nc(-c2ccc(OC)cc2)cs1)c1cccc(Br)c1 | 31.3
CC/C(=N\Nc1nc(-c2ccc(-c3ccccc3)cc2)cs1)c1cccc(Br)c1 | > 64.5
CC/C(=N\Nc1nc(-c2ccc([N+](=O)[O-])cc2)cs1)c1cccc(Br)c1 | > 3.9
CC/C(=N\N=C(/S)Nc1ccccc1)c1cccc(Br)c1 | 10.4

Test system: Trypanosoma cruzi
Assay: Induction of morphological changes in Trypanosoma cruzi trypomastigotes assessed as formation of membrane blebs at 3.4 to 6.8 uM after 24 hrs by TEM analysis
Assay type: functional, organism-based
Details: dose 3.4-6.8 µM
In short: as §1

Structure (SMILES) | Activity
CC/C(=N\Nc1nc(-c2ccc(OC)cc2)cs1)c1cccc(Br)c1 | Active

Test system: not listed separately
Assay: Cytotoxicity against BALB/c mouse splenocyte incubated for 24 hrs by [3H]-thymidine incorporation based counter beta irradiation method
Assay type: cell-based
Details: splenocytes
In short: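 BALB/c splenocytes, 5 × 10^6 cells/well in RPMI-1640 + 10% inactivated FBS. Compounds from 10 mg/mL DMSO stock, serially diluted to […] (units as printed), in triplicate. Saponin 0.1 mg/mL positive control; medium + DMSO negative (=100%). 3H-thymidine 1.0 added, 24 h at 37 °C, 5% CO2, beta counting; highest concentration giving >90% incorporation taken as non-toxic.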

Structure (SMILES) | MNTC at 24 h
CC/C(=N\Nc1nc(-c2ccc(Cl)cc2)cs1)c1cccc(Br)c1 | 119 µM
CC/C(=N\Nc1nc(-c2ccc(C)cc2)cs1)c1cccc(Br)c1 | 125 µM
CC/C(=N\Nc1nc(-c2ccc3ccccc3c2)cs1)c1cccc(Br)c1 | > 229 µM
CC/C(=N\Nc1nc(-c2ccc(Br)cc2)c(C)s1)c1cccc(Br)c1 | 20.9 µM
CC/C(=N\Nc1nc(-c2ccccc2)cs1)c1cccc(Br)c1 | 64.7 µM
CC/C(=N\Nc1nc(-c2cccc([N+](=O)[O-])c2)cs1)c1cccc(Br)c1 | 23.2 µM
CC/C(=N\NC(N)=S)c1cccc(Br)c1 | 34.9 µM
CC/C(=N\Nc1nc(-c2ccc(F)cc2)cs1)c1cccc(Br)c1 | 124 µM
CC/C(=N\Nc1nc(-c2ccc(Cl)cc2Cl)cs1)c1cccc(Br)c1 | 54.9 µM
CC/C(=N\N=c1/scc(-c2ccc(OC)cc2)n1C)c1cccc(Br)c1 | 58.1 µM
CC/C(=N\N=C(/S)NC)c1cccc(Br)c1 | 33.3 µM
CC/C(=N\Nc1nc(-c2ccc(Cl)c(Cl)c2)cs1)c1cccc(Br)c1 | 54.9 µM
CC/C(=N\Nc1nc(-c2ccccc2)c(C)s1)c1cccc(Br)c1 | 12.5 µM
CC/C(=N\N=c1/scc(-c2ccccc2)n1-c1ccccc1)c1cccc(Br)c1 | 50.8 µM
CC/C(=N\Nc1nc(-c2ccc(OC)cc2)cs1)c1cccc(Br)c1 | 120 µM
CC/C(=N\Nc1nc(-c2ccc(-c3ccccc3)cc2)cs1)c1cccc(Br)c1 | > 216 µM
CC/C(=N\Nc1nc(-c2ccc([N+](=O)[O-])cc2)cs1)c1cccc(Br)c1 | > 232 µM
CC/C(=N\N=C(/S)Nc1ccccc1)c1cccc(Br)c1 | 138 µM

Test system: Trypanosoma cruzi
Assay: Induction of morphological changes in Trypanosoma cruzi trypomastigotes assessed as cytoplasmic vacuolization at 6.8 uM after 24 hrs by TEM analysis
Assay type: functional, organism-based
Details: not given
In short: as §1

Structure (SMILES) | Activity
CC/C(=N\Nc1nc(-c2ccc(OC)cc2)cs1)c1cccc(Br)c1 | Active

Test system: Trypanosoma cruzi
Assay: Induction of morphological changes in Trypanosoma cruzi trypomastigotes assessed as abnormal chromatin condensation at 3.4 to 6.8 uM after 24 hrs by TEM analysis
Assay type: functional, organism-based
Details: dose 3.4-6.8 µM
In short: as §1

Structure (SMILES) | Activity
CC/C(=N\Nc1nc(-c2ccc(OC)cc2)cs1)c1cccc(Br)c1 | Active

Test system: Trypanosoma cruzi
Assay: Induction of morphological changes in Trypanosoma cruzi trypomastigotes assessed as contortion of parasite body with presence of blebs in flagellum and parasite body at 3.4 uM after 24 hrs by SEM analysis
Assay type: functional, organism-based
Details: not given
In short: as §1

Structure (SMILES) | Activity
CC/C(=N\Nc1nc(-c2ccc(OC)cc2)cs1)c1cccc(Br)c1 | Active

Test system: Trypanosoma cruzi
Assay: Induction of morphological changes in Trypanosoma cruzi trypomastigotes assessed as membrane projections at 3.4 uM after 24 hrs by TEM analysis
Assay type: functional, organism-based
Details: not given
In short: as §1

Structure (SMILES) | Activity
CC/C(=N\Nc1nc(-c2ccc(OC)cc2)cs1)c1cccc(Br)c1 | Active

Test system: Trypanosoma cruzi
Assay: Induction of morphological changes in Trypanosoma cruzi trypomastigotes assessed as contortion of parasite body and alteration in morphology and size of flagellum at 6.8 uM after 24 hrs by SEM analysis
Assay type: functional, organism-based
Details: not given
In short: as §1

Structure (SMILES) | Activity
CC/C(=N\Nc1nc(-c2ccc(OC)cc2)cs1)c1cccc(Br)c1 | Active

Test system: Trypanosoma cruzi
Assay: Induction of morphological changes in Trypanosoma cruzi trypomastigotes assessed as mitochondrial swelling at 3.4 to 6.8 uM after 24 hrs by TEM analysis
Assay type: functional, organism-based
Details: dose 3.4-6.8 µM
In short: as §1

Structure (SMILES) | Activity
CC/C(=N\Nc1nc(-c2ccc(OC)cc2)cs1)c1cccc(Br)c1 | Active
